According to ChEMBL document CHEMBL3232844, “Synthesis and structure activity relationships of schweinfurthin indoles” (2014):

How the values were obtained:
Format in all cases: functional
NCI-H322M = experiment: Cytotoxicity against human NCI-H322M cells
Procedure, shortened: (§1)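 Tested in a 60-cell-line human tumor panel screen; the read-out is growth inhibition, reported as GI50 for each cell line.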

[1] = Cytotoxicity against human OVCAR3 cells; procedure, shortened: as §1
SF-539 = experiment: Cytotoxicity against human SF539 cells; procedure, shortened: as §1
RXF 393 = experiment: Cytotoxicity against human RXF393 cells; procedure, shortened: as §1
CCRF-CEM = experiment: Cytotoxicity against human CCRF-CEM cells
MOLT-4 = experiment: Cytotoxicity against human MOLT4 cells; procedure, shortened: as §1
A498 = experiment: Cytotoxicity against human A498 cells; procedure, shortened: as §1
SK-MEL-5 = experiment: Cytotoxicity against human SK-MEL-5 cells; conditions: read-out: pLC50 (the source's name) (converted); procedure, shortened: as §1
PC-3 = experiment: Cytotoxicity against human PC3 cells; procedure, shortened: as §1
NCI-H226 = experiment: Cytotoxicity against human NCI-H226 cells; procedure, shortened: as §1
HT-29 = experiment: Cytotoxicity against human HT-29 cells; procedure, shortened: as §1
SK-MEL-2 = experiment: Cytotoxicity against human SK-MEL-2 cells; procedure, shortened: as §1
BT-549 = experiment: Cytotoxicity against human BT549 cells; procedure, shortened: as §1
HCC 2998 = experiment: Cytotoxicity against human HCC2998 cells; procedure, shortened: as §1
MDA-MB-435 = experiment: Cytotoxicity against human MDA-MB-435 cells; procedure, shortened: as §1
U-251 = experiment: Cytotoxicity against human U251 cells
Procedure, shortened: (§2)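 Cell line run as part of the 60-cell-line screening panel; growth inhibition was reported as a GI50 for each line.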

DU-145 = experiment: Cytotoxicity against human DU145 cells; procedure, shortened: as §1
KM12 = experiment: Cytotoxicity against human KM12 cells; procedure, shortened: as §1
SK-OV-3 = experiment: Cytotoxicity against human SKOV3 cells; procedure, shortened: as §1
[2] = Cytotoxicity against human UACC257 cells; procedure, shortened: as §2
ACHN = experiment: Cytotoxicity against human ACHN cells; procedure, shortened: as §1
[3] = Cytotoxicity against human OVCAR5 cells; procedure, shortened: as §1
NCI-H23 = experiment: Cytotoxicity against human NCI-H23 cells; procedure, shortened: as §1
[4] = Cytotoxicity against human EKVX cells; procedure, shortened: as §1
[5] = Cytotoxicity against human NCI-ADR-RES cells; procedure, shortened: as §1
SF-268 = experiment: Cytotoxicity against human SF268 cells; procedure, shortened: as §1
MDA-MB-231 = experiment: Cytotoxicity against human MDA-MB-231 cells; procedure, shortened: as §1
HL-60(TB) = experiment: Cytotoxicity against human HL-60(TB) cells
Procedure, shortened: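 Tested within the NCI 60-cell-line screen, with GI50 as the read-out. Values are the average of two independent experiments. The lowest concentration tested was 10 nM.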

SF-295 = experiment: Cytotoxicity against human SF295 cells; procedure, shortened: as §1
SR = experiment: Cytotoxicity against human SR cells; procedure, shortened: as §2
[6] = Cytotoxicity against human UACC62 cells; conditions: UACC-62, read-out: pLC50 (the source's name) (converted); procedure, shortened: as §2
K562 = experiment: Cytotoxicity against human K562 cells; procedure, shortened: as §1
[7] = Cytotoxicity against human UO31 cells; procedure, shortened: as §2
M14 = experiment: Cytotoxicity against human M14 cells; procedure, shortened: as §1
786-0 = experiment: Cytotoxicity against human 786-0 cells; procedure, shortened: as §1
[8] = Cytotoxicity against human OVCAR8 cells; procedure, shortened: as §1
SNB-75 = experiment: Cytotoxicity against human SNB75 cells; procedure, shortened: as §2
NCI-H460 = experiment: Cytotoxicity against human NCI-H460 cells; procedure, shortened: as §1
SN12C = experiment: Cytotoxicity against human SN12C cells; procedure, shortened: as §1
T47D = experiment: Cytotoxicity against human T47D cells; procedure, shortened: as §2
MCF7 = experiment: Cytotoxicity against human MCF7 cells; procedure, shortened: as §1
SNB-19 = experiment: Cytotoxicity against human SNB19 cells; procedure, shortened: as §1
MDA-MB-468 = experiment: Cytotoxicity against human MDA-MB-468 cells; procedure, shortened: as §1
[9] = read-out: pLC50 (the source's name) (converted)

COc1cc(/C=C/c2cc(O)c3c(c2)C[C@@H]2C(C)(C)[C@H](O)CC[C@@]2(C)O3)cc2c1ccn2C showed a GI50 (NCI-H322M) of 13.2 µM, a CC50 (NCI-H322M; [9]) of 60.3 µM and a TGI (NCI-H322M; read-out: pTGI (converted)) of 28.2 µM. For the same molecule, the GI50 ([1]; OVCAR-3) was 10.2 µM, the CC50 ([1]; OVCAR-3, read-out: pLC50 (the source's name) (converted)) was 53.7 µM and the TGI ([1]; OVCAR-3, read-out: pTGI (converted)) was 24 µM. The GI50 (SF-539) was 1.62 µM, the CC50 (SF-539; [9]) was 45.7 µM and the TGI (SF-539; read-out: pTGI (converted)) was 13.2 µM. It also gave a GI50 (RXF 393) of 0.00891 µM, an LC50 (RXF 393) of 27.5 µM and a TGI (RXF 393; read-out: pTGI (converted)) of 1.58 µM. It also gave a GI50 (CCRF-CEM) of 0.0537 µM, a CC50 (CCRF-CEM; [9]) of 89.1 µM and a TGI (CCRF-CEM; read-out: pTGI (converted)) of 12.3 µM. For the same molecule, the GI50 (MOLT-4) was 0.0389 µM, the CC50 (MOLT-4; [9]) was 89.1 µM and the TGI (MOLT-4; read-out: pTGI (converted)) was 14.8 µM. It also gave a GI50 (A498) of 0.0437 µM, a CC50 (A498; [9]) of 53.7 µM and a TGI (A498; read-out: pTGI (converted)) of 9.33 µM. For the same molecule, the CC50 (SK-MEL-5) was 12 µM, the GI50 (PC-3) was 0.741 µM and the LC50 (PC-3) was 89.1 µM. For the same molecule, the TGI (PC-3; read-out: pTGI (converted)) was 38 µM, the GI50 (NCI-H226) was 16.2 µM and the CC50 (NCI-H226; [9]) was 89.1 µM. For the same molecule, the TGI (NCI-H226; read-out: pTGI (converted)) was 60.3 µM, the GI50 (HT-29) was 6.03 µM and the CC50 (HT-29; [9]) was 41.7 µM. For the same molecule, the TGI (HT-29; read-out: pTGI (converted)) was 15.1 µM, the GI50 (SK-MEL-2) was 2.29 µM and the CC50 (SK-MEL-2; [9]) was 43.7 µM. It also gave a TGI (SK-MEL-2; read-out: pTGI (converted)) of 17 µM, a GI50 (BT-549) of 0.138 µM and a CC50 (BT-549; [9]) of 52.5 µM. For the same molecule, the TGI (BT-549; read-out: pTGI (converted)) was 20.4 µM, the GI50 (HCC 2998) was 0.214 µM and the CC50 (HCC 2998; [9]) was 45.7 µM. For the same molecule, the TGI (HCC 2998; read-out: pTGI (converted)) was 18.6 µM, the GI50 (MDA-MB-435) was 0.389 µM and the CC50 (MDA-MB-435; [9]) was 61.7 µM. It also gave a TGI (MDA-MB-435; read-out: pTGI (converted)) of 9.12 µM, a GI50 (U-251) of 0.141 µM and a CC50 (U-251; [9]) of 43.7 µM. It also gave a TGI (U-251; read-out: pTGI (converted)) of 15.5 µM, a GI50 (DU-145) of 5.62 µM and an LC50 (50% lethal concentration) (DU-145) of 42.7 µM. It also gave a TGI (DU-145; read-out: pTGI (converted)) of 19.1 µM, a GI50 (KM12) of 0.295 µM and a CC50 (KM12; [9]) of 44.7 µM. It also gave a TGI (KM12; read-out: pTGI (converted)) of 18.6 µM, an LC50 (SK-OV-3) of 89.1 µM and a TGI (SK-OV-3; read-out: pTGI (converted)) of 35.5 µM. The GI50 ([2]; UACC-257) was 0.0389 µM, the CC50 ([2]; UACC-257, read-out: pLC50 (the source's name) (converted)) was 64.6 µM and the TGI ([2]; UACC-257, read-out: pTGI (converted)) was 25.1 µM. The GI50 (ACHN) was 1.23 µM, the LC50 (concentration killing 50% of cells) (ACHN) was 50.1 µM and the TGI (ACHN; read-out: pTGI (converted)) was 17.8 µM. It also gave a GI50 ([3]; OVCAR-5) of 11.2 µM, a CC50 ([3]; OVCAR-5, read-out: pLC50 (the source's name) (converted)) of 53.7 µM and a TGI ([3]; OVCAR-5, read-out: pTGI (converted)) of 21.9 µM. The GI50 (NCI-H23) was 1.38 µM, the CC50 (NCI-H23; [9]) was 44.7 µM and the TGI (NCI-H23; read-out: pTGI (converted)) was 15.5 µM. For the same molecule, the GI50 [4] was 4.07 µM, the CC50 [4, 9] was 64.6 µM and the TGI ([4]; read-out: pTGI (converted)) was 22.9 µM. The GI50 [5] was 9.55 µM, the CC50 [5, 9] was 89.1 µM and the TGI ([5]; read-out: pTGI (converted)) was 46.8 µM. The GI50 (SF-268) was 0.0129 µM, the CC50 (SF-268; [9]) was 69.2 µM and the TGI (SF-268; read-out: pTGI (converted)) was 24 µM. For the same molecule, the GI50 (MDA-MB-231) was 3.89 µM, the LC50 (MDA-MB-231) was 51.3 µM and the TGI (MDA-MB-231; read-out: pTGI (converted)) was 19.1 µM. It also gave a GI50 (HL-60(TB)) of 0.0447 µM, a CC50 (HL-60(TB); [9]) of 89.1 µM and a TGI (HL-60(TB); read-out: pTGI (converted)) of 16.6 µM. The GI50 (SF-295; read-out: GI50) was < 0.012 µM, the GI50 (SF-295; read-out: pGI50 (converted)) was 0.0209 µM and the CC50 (SF-295; [9]) was 1.95 µM. For the same molecule, the TGI (SF-295; read-out: pTGI (converted)) was 0.0437 µM, the GI50 (SR) was 0.0759 µM and the CC50 (SR; [9]) was 89.1 µM. The TGI (SR; read-out: pTGI (converted)) was 39.8 µM, the CC50 [6] was 21.4 µM and the GI50 (K562) was 0.0813 µM. It also gave a CC50 (K562; [9]) of 89.1 µM, a TGI (K562; read-out: pTGI (converted)) of 6.31 µM and a GI50 ([7]; UO-31) of 0.0813 µM. For the same molecule, the LC50 ([7]; UO-31) was 32.4 µM, the TGI ([7]; UO-31, read-out: pTGI (converted)) was 2.95 µM and the GI50 (M14) was 0.759 µM. The CC50 (M14; [9]) was 7.08 µM, the TGI (M14; read-out: pTGI (converted)) was 1.26 µM and the GI50 (786-0) was 0.0275 µM. For the same molecule, the LC50 (concentration killing 50% of cells) (786-0) was 7.94 µM, the TGI (786-0; read-out: pTGI (converted)) was 1.7 µM and the GI50 ([8]; OVCAR-8) was 4.27 µM. It also gave a CC50 ([8]; OVCAR-8, read-out: pLC50 (the source's name) (converted)) of 89.1 µM, a TGI ([8]; OVCAR-8, read-out: pTGI (converted)) of 39.8 µM and a GI50 (SNB-75) of 0.0525 µM. It also gave a CC50 (SNB-75; [9]) of 35.5 µM, a TGI (SNB-75; read-out: pTGI (converted)) of 5.37 µM and a GI50 (NCI-H460) of 0.309 µM. It also gave a CC50 (NCI-H460; [9]) of 89.1 µM, a TGI (NCI-H460; read-out: pTGI (converted)) of 23.4 µM and a GI50 (SN12C) of 10.5 µM. The LC50 (SN12C) was 52.5 µM, the TGI (SN12C; read-out: pTGI (converted)) was 23.4 µM and the GI50 (T47D) was 7.41 µM. It also gave a CC50 (T47D; [9]) of 63.1 µM, a TGI (T47D; read-out: pTGI (converted)) of 23.4 µM and a GI50 (MCF7) of 0.661 µM. The LC50 (MCF7) was 50.1 µM, the TGI (MCF7; read-out: pTGI (converted)) was 12.3 µM and the GI50 (SNB-19) was 0.0141 µM. The CC50 (SNB-19; [9]) was 41.7 µM, the TGI (SNB-19; read-out: pTGI (converted)) was 13.8 µM and the GI50 (MDA-MB-468) was 0.871 µM. The LC50 (MDA-MB-468) was 46.8 µM and the TGI (MDA-MB-468; read-out: pTGI (converted)) was 15.1 µM.
